≈ marks a conversion by molar mass, not a printed value. Entries after “also recorded” stand apart in the source; their conditions may differ.
Experiments:
[1] = tested on: a broad spectrum of normal and tumor cell lines; conditions: cited from earlier work
[2] = tested on: MCF-7S human breast carcinoma; conditions: read-out: IC50, MCF-7S cell growth; cited from earlier work
[3] = tested on: KB human epidermoid carcinoma; conditions: read-out: IC50, KB cell growth; cited from earlier work
[4] = tested on: several human cancer cell lines; conditions: cited from earlier work
[5] = tested on: SKW-3 chronic lymphoid leukemia cells; conditions: cited from earlier work
KB cells = conditions: cited from earlier work
[6] = tested on: P-388 murine lymphocytic leukemia cells; conditions: cited from earlier work
[7] = tested on: HT-29 human colon cancer cells; assay: Cytotoxicity against HT-29 cells; type: cell-based
How it was run: (§1)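 Cell growth-inhibition screen with paclitaxel as positive control. Each measurement was run in triplicate, and each value is representative of two independent experiments. IC50 was calculated by nonlinear regression.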

topoisomerase = conditions: cited from earlier work
[8] = cited from earlier work
[9] = tested on: CCD-112CoN normal human colon cells; assay: Cytotoxicity against CCD-112CoN cells; type: cell-based
How it was run: as §1

[10] = tested on: HT-29 cells implanted in immunodeficient NCr nu/nu mice; assay: In vivo hollow fiber assay
How it was run: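 Eight- to nine-week-old mice carrying HT-29 cells in hollow fibers received ip doses once daily on days 3–6 after implantation. Vehicle was diluted with water to 13% DMSO and 25% Cremophor; paclitaxel 5 mg/kg was the positive control. Body weight was recorded daily. Fibers were retrieved on day 7 for modified MTT. Net growth (day 7 − day 0 absorbance) was expressed relative to vehicle; n = 6 control, 3 per treatment.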

caspase-3 = assay: Caspase-3 activation by Western blot; type: cell-based, human; conditions: 24 h incubation; 1, 5 and 10 μM; cleaved caspase-3 Western blot
topo IIα = topo IIα (Homo sapiens, UniProt P11388); assay: Topoisomerase II assay; type: biochemical; conditions: 100 μM
[11] = tested on: HT-29 human colon cancer cell; conditions: 8-day treatment; cited from earlier work

topo IIα, sequence (P11388 whole entry): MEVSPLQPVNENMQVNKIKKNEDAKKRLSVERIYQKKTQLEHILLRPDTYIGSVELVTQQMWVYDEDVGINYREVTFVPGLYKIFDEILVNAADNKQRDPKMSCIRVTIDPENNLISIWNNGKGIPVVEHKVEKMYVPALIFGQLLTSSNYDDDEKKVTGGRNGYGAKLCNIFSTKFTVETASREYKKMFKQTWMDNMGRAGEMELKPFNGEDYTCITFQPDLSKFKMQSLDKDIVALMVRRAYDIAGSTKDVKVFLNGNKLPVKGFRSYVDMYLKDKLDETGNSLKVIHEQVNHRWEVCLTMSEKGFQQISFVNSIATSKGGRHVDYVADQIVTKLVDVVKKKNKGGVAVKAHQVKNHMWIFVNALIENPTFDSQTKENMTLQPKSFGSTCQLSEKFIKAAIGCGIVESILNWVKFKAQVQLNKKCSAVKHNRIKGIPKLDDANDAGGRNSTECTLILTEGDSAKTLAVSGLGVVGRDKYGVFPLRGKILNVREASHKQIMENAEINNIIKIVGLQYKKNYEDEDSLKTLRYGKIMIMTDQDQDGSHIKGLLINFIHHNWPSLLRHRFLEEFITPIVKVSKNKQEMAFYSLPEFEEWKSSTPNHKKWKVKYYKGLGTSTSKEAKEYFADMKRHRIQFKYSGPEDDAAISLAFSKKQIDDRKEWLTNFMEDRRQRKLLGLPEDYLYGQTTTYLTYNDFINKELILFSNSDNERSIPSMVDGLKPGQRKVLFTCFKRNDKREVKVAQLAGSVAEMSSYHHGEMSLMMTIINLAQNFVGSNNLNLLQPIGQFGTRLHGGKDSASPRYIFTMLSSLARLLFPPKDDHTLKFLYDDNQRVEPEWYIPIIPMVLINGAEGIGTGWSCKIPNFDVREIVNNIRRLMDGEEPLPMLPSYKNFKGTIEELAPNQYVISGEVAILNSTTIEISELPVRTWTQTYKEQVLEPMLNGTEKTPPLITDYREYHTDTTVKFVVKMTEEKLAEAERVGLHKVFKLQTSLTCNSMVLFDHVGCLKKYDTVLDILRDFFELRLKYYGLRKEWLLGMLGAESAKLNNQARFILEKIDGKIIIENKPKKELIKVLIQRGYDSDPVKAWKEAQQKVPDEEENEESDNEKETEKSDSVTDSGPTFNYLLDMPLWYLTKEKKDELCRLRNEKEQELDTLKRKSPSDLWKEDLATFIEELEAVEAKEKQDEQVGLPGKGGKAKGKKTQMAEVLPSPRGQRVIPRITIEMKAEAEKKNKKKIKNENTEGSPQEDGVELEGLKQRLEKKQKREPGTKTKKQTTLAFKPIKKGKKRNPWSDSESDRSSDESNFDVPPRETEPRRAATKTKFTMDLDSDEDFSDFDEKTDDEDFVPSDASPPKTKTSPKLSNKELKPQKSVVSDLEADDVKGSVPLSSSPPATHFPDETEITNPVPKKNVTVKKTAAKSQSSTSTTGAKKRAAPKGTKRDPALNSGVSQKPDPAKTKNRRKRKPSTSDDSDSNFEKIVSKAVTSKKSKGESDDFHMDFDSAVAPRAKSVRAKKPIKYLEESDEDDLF

For `COc1cc2c(O[C@@H]3O[C@H](CO)[C@@H](O)[C@H](O)[C@H]3O)c3c(c(-c4ccc5c(c4)OCO5)c2cc1OC)C(=O)OC3` [cleistanthin B], the “selectivity of cytotoxicity, tumor versus normal cell lines (in words)” value [1] is given as “showed cytotoxicity toward human tumor cells selectively”.
In the case of `COc1cc2c(O[C@@H]3O[C@H](C)[C@@H](O)[C@H](O)[C@H]3O)c3c(c(-c4ccc5c(c4)OCO5)c2cc1OC)C(=O)OC3` [Patentiflorin A], the IC50 [2] is given as 3 nM and the IC50 [3] is given as 4 nM.
In the case of `COc1ccc(-c2c3c(c(OC)c4cc5c(cc24)OCO5)COC3=O)cc1OC` [chinensinaphthol methyl ether], the “cytotoxicity (in words)” value [4] is given as “did not show such activity”.
For `COc1cc2cc3c(c(-c4ccc5c(c4)OCO5)c2cc1OC)C(=O)CO3` [Justicidin B], the “cytotoxicity toward SKW-3 cells (in words)” value [5] is given as “cytotoxic”.
For `COc1cc2c(OC3OCC(OC)C(OC)C3O)c3c(c(-c4ccc5c(c4)OCO5)c2cc1OC)C(=O)OC3` (centres unmarked) [Cleistanthin A], the “GI50 toward KB cells” value (KB cells) is given as 5.6 nM.
For `COc1cc2c(O[C@@H]3OC[C@H](O)[C@H](O)[C@H]3O)c3c(c(-c4ccc5c(c4)OCO5)c2cc1OC)C(=O)OC3` [Acutissimalignan A], the “IC50 toward P-388 cells” value [6] is given as 0.02 µg/mL (≈ 0.039 µM).
In the case of `COc1cc2c(O[C@@H]3O[C@H](CO)[C@@H](O)[C@H](O)[C@H]3O)c3c(c(-c4ccc5c(c4)OCO5)c2cc1OC)C(=O)OC3` [Compound 5, cleistanthin B], the “cytotoxicity against HT-29 human colon cancer cells (in words)” value [7] is reported as “inactive”.
In the case of `COc1cc2c(-c3ccc4c(c3)OCO4)c3c(cc2cc1O)COC3=O` [daurinol], the “formation of open circular and linear DNA from topoisomerase-DNA cleavable intermediate” value (topoisomerase) is listed as “did not induce the formation of open circular and linear DNA”.
In the case of `COc1cc2c(OC)c3c(c(-c4ccc5c(c4)OCO5)c2cc1OC)C(=O)OC3` [justicidin A], the “IC50 toward several human cancer cell lines” value [4] is listed as 0.002 to 0.007 µg/mL and the “cytotoxicity (in words)” value [4] is listed as “highly cytotoxic”.
In the case of Cleistanthoside A tetraacetate, the “IG50 values, cytotoxicity” value [8] is given as “in the nanomolar range”.
For `CC(=O)O[C@H]1C(=O)[C@@]2(C)[C@H]([C@H](OC(=O)c3ccccc3)[C@]3(O)C[C@H](OC(=O)[C@H](O)[C@@H](NC(=O)c4ccccc4)c4ccccc4)C(C)=C1C3(C)C)[C@]1(OC(C)=O)CO[C@@H]1C[C@@H]2O` [paclitaxel], the IC50 ([7]; Homo sapiens, HT-29, read-out: IC50 values toward the HT-29 cells) was 1 nM.
For `COc1cc2c(O[C@@H]3OC[C@H](O)[C@H](O)[C@H]3O)c3c(c(-c4ccc5c(c4)OCO5)c2cc1OC)C(=O)OC3` [Compound 4, phyllanthusmin C], the “cytotoxicity toward CCD-112CoN human normal colon cells (in words)” value [9] was “noncytotoxic”.
With `COc1cc2c(O[C@@H]3OC[C@H](OC(C)=O)[C@H](OC(C)=O)[C@H]3O)c3c(c(-c4ccc5c(c4)OCO5)c2cc1OC)C(=O)OC3` [Compound 1, 7-O-[(3,4-di-O-acetyl)-α-L-arabinopyranosyl]-4,5-dimethoxy-3′,4′-methylenedioxy-2,7′-cycloligna-7,7′-dieno-9,9′-lactone] the “cytotoxicity toward CCD-112CoN human normal colon cells (in words)” value [9] was “noncytotoxic”, the “toxicity in treated mice” value ([10]; 5.0-20.0 mg/kg ip once daily for 4 days, NCr nu/nu mice) was “No gross toxicity was observed; also recorded: no signs of toxicity” and the “relative HT-29 cell growth in hollow fibers” value ([10]; 10.0, 15.0 or 20.0 mg/kg ip once daily for 4 days, compared with 5 mg/kg ip, NCr nu/nu mice) was “statistically significantly different”. The “activity in in vivo hollow fiber assay” value ([10]; HT-29 cells implanted in NCr nu/nu mice) was “showed activity”, the “caspase-3 activation in HT-29 cells” value (caspase-3) was “induced activation of caspase-3” and the “topo IIα inhibition (in words)” value (topo IIα) was “did not inhibit DNA topoisomerase IIα activity”.
For `COc1cc([C@@H]2c3cc4c(cc3[C@@H](O[C@@H]3O[C@@H]5CO[C@@H](C)O[C@H]5[C@H](O)[C@H]3O)[C@H]3COC(=O)[C@H]23)OCO4)cc(OC)c1O` [etoposide], the “caspase-3 activation in HT-29 cells” value (caspase-3) is given as “did not induce caspase-3 activation”, the “HT-29 cell apoptosis induction” value [11] is given as “induced HT-29 human colon cancer cell apoptosis” and the “cytotoxicity against HT-29 human colon cancer cells (in words)” value [7] is given as “inactive”.

— paper PMC4073661 (Journal of Natural Products, 2014)
